Source: ChEMBL document CHEMBL1134278, “Design, synthesis, and biological activity of methoctramine-related polyamines as putative G(i) protein activators” (J Med Chem, 2001)

Assays:
Cavia porcellus [1] = organism: Cavia porcellus; experiment: Inotropic response relative to APE (APE = 100) in electrically paced (Hz) guinea pig left atria; format: functional
Cavia porcellus [2] = organism: Cavia porcellus; experiment: Inotropic responses, induced by the compound in electrically paced (Hz) guinea pig left atria; format: functional
How it was run: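 Left atria from guinea pig were electrically driven at 1 Hz, and negative inotropic effect was recorded. Cumulative concentration–response curves were run, with arecaidine propargyl ester (APE) as the muscarinic agonist reference. EC50 came from nonlinear regression curve fitting as the mean ± SE of at least four independent experiments.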

[3] = molecular target: T1, Muscarinic acetylcholine receptor M5 (Homo sapiens, UniProt P08912); experiment: Affinity for human muscarinic acetylcholine receptor M5 subtype expressed in CHO-K1 cells; format: cell-based
T1 sequence (P08912 whole entry): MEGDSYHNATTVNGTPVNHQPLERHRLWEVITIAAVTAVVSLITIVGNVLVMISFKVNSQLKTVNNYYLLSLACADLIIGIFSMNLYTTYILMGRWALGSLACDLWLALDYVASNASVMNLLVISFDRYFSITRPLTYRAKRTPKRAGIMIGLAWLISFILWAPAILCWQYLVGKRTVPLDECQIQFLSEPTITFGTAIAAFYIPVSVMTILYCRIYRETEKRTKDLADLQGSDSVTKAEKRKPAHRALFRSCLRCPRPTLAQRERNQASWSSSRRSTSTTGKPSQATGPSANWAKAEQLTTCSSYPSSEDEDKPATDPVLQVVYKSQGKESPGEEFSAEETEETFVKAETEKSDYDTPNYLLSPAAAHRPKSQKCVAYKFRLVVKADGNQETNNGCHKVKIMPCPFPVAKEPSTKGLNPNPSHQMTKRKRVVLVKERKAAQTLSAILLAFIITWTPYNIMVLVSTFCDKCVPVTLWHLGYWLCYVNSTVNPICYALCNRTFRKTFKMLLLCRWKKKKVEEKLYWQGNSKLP
How it was run: (§1)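 Radioligand displacement of [³H]NMS in CHO-K1 cells expressing human cloned muscarinic M1–M5 receptors. IC50 values were converted to Ki with the Cheng–Prusoff equation. Results are means ± SE of two to three experiments, each run in triplicate.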

[4] = molecular target: T2, Muscarinic acetylcholine receptor M1 (Homo sapiens, UniProt P11229); experiment: Affinity for human M1 cloned muscarinic receptor subtype expressed in CHO-K1 cells; format: cell-based; how it was run: as §1
T2 sequence (P11229 whole entry): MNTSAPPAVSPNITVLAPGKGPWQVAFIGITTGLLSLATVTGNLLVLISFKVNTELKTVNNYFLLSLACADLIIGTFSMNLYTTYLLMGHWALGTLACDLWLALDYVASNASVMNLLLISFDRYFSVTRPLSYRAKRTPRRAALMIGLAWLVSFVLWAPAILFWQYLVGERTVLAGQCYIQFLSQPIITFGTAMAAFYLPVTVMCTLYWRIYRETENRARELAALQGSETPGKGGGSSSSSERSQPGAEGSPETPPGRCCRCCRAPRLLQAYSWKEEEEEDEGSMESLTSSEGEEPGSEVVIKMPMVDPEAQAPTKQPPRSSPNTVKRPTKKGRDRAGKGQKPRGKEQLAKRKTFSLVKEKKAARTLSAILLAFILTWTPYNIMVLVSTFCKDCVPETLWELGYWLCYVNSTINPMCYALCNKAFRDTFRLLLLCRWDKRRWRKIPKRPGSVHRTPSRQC

[5] = molecular target: T3, Muscarinic acetylcholine receptor M3 (Homo sapiens, UniProt P20309); experiment: Affinity for human M3 cloned muscarinic receptor subtype expressed in CHO-K1 cells; format: cell-based; how it was run: as §1
Target sequence in this assay (P20309 whole entry): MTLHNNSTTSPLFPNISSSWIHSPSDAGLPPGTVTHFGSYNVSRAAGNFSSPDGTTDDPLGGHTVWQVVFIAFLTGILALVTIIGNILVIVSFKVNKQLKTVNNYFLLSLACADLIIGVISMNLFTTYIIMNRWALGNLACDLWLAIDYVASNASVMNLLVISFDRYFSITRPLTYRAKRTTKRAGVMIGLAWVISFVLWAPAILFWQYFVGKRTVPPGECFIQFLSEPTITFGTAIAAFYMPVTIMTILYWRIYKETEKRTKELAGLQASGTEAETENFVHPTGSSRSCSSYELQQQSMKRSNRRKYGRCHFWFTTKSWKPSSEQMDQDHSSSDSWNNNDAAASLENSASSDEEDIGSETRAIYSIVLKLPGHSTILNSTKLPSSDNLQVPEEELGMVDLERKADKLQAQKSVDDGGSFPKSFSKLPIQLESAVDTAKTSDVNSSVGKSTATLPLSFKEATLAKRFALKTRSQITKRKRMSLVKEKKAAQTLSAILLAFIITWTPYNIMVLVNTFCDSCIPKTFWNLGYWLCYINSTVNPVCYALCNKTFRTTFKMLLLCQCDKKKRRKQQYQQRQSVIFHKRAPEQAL

[6] = molecular target: T4, Muscarinic acetylcholine receptor M4 (Homo sapiens, UniProt P08173); experiment: Affinity for human M4 cloned muscarinic receptor subtype expressed in CHO-K1 cells; format: cell-based; how it was run: as §1
T4 sequence (P08173 whole entry): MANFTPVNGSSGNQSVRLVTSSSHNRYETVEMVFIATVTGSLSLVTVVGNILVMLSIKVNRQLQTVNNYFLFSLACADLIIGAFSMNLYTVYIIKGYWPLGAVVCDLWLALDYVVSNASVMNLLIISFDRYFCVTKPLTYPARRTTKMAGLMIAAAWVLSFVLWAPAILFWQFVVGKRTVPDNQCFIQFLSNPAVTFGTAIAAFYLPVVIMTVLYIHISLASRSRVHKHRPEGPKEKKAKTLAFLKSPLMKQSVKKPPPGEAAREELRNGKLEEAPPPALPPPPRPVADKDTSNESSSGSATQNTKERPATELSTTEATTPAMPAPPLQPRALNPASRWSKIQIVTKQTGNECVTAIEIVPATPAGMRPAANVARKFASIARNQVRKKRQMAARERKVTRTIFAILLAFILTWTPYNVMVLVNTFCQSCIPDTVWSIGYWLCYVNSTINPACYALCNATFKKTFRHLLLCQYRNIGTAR

[7] = molecular target: T5, Muscarinic acetylcholine receptor M2 (Homo sapiens, UniProt P08172); experiment: Binding affinity against muscarinic acetylcholine receptor M2
T5 sequence (P08172 whole entry): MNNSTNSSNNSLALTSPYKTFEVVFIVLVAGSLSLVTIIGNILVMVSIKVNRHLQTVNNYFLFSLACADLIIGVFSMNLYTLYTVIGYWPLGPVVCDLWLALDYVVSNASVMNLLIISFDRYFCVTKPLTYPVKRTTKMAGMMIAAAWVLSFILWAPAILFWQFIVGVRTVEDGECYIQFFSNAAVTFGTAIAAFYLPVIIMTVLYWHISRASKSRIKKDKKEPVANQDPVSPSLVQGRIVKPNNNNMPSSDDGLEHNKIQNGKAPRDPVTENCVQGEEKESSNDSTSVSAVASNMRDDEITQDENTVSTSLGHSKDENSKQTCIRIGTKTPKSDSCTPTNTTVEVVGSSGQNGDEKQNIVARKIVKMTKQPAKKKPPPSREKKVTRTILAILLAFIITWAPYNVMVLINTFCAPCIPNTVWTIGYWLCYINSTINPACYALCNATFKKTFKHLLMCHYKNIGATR

Cavia porcellus [8] = organism: Cavia porcellus; experiment: Antagonist affinity, in electrically paced (1 Hz) guinea pig left atria using N-dodecyl lysine amide as agonist
Cavia porcellus [9] = organism: Cavia porcellus; experiment: Antagonist affinity, in electrically paced (1 Hz) guinea pig left atria using 1'-[8-(1-(2-methoxy -benzyl)-[4,4']bipiperidinyl)-octyl]-1-(2-methoxy-benzyl)-[4,4']biiperidinyl as agonist; format: functional
How it was run: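 Driven guinea pig left atria paced at 1 Hz. Each antagonist was tested at one concentration, 0.1 µM, incubated 1 h. One tissue received the antagonist and a second untreated tissue served as control, each giving a cumulative agonist concentration–response curve. pK_B = −log{[antagonist]/(DR−1)}. Mean ± SE of four experiments.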

Cavia porcellus [10] = organism: Cavia porcellus; experiment: Antagonist affinity, in electrically paced (1 Hz) guinea pig left atria using the APE as agonist; format: functional
How it was run: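 Driven guinea pig left atria paced at 1 Hz, with cumulative agonist concentration–response curves. Each antagonist was tested at one concentration, 0.1 µM, incubated 1 h. pK_B was calculated from the dose ratio as −log{[antagonist]/(DR−1)}. Mean ± SE of four experiments.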

[11] = molecular target: T6, Muscarinic acetylcholine receptor M2 (Homo sapiens) (UniProt P08172); experiment: Affinity for human muscarinic acetylcholine receptor M2 expressed in CHO-K1 cells at a concentration of 10 uM; format: cell-based
T6 sequence (whole entry): T5 sequence (P08172 whole entry)

[12] = molecular target: T7, Muscarinic acetylcholine receptor M1 (Homo sapiens) (UniProt P11229); experiment: Affinity for human M1 cloned muscarinic receptor subtype expressed in CHO-K1 cells at a concentration of 10 uM; format: cell-based
T7 sequence (whole entry): T2 sequence (P11229 whole entry)

[13] = molecular target: T8, Muscarinic acetylcholine receptor M4 (Homo sapiens) (UniProt P08173); experiment: Affinity for human M4 cloned muscarinic receptor subtype expressed in CHO-K1 cells at a concentration of 10 uM; format: cell-based
T8 sequence (whole entry): T4 sequence (P08173 whole entry)

[14] = molecular target: T3, Muscarinic acetylcholine receptor M3; experiment: Affinity for human M3 cloned muscarinic receptor subtype expressed in CHO-K1 cells at a concentration of 10 uM; format: cell-based
Target sequence in this assay (P20309 whole entry, looked up): as the sequence (P20309 whole entry) above

[15] = molecular target: T9, Muscarinic acetylcholine receptor M5 (Homo sapiens) (UniProt P08912); experiment: Affinity for human muscarinic acetylcholine receptor M5 subtype expressed in CHO-K1 cells at a concentration of 10 uM; format: cell-based
T9 sequence (whole entry): T1 sequence (P08912 whole entry)

[16] = molecular target: T5, Muscarinic acetylcholine receptor M2; experiment: biochemical

| SMILES | Relative efficacy (Cavia porcellus [1]) | EC50 (Cavia porcellus [2]) [nM] | Reduction [11] [%] | Reduction [12] [%] | Reduction [13] [%] | Reduction [14] [%] | Reduction [15] [%] | other results |
| --- | --- | --- | --- | --- | --- | --- | --- | --- |
| C#CCOC(=O)C1=CCCN(C)C1 [ARECAIDINE PROPARGYL ESTER] | 100 | 7.08 | – | – | – | – | – | – |
| COc1ccccc1CN1CCC(C2CCN(CCCCCCCCN3CCC(C4CCN(Cc5ccccc5OC)CC4)CC3)CC2)CC1 [PIPERTRAMINE] | 84 | 0.224 | – | – | – | – | – | Ki [3]: 105 nM; Ki [4]: 19.8 nM; Ki [5]: 422 nM; Ki [6]: 15.3 nM; Ki [7]: 8.6 nM |
| CN1[C@@H]2CC[C@H]1C[C@@H](OC(=O)C(CO)c1ccccc1)C2 (some centres not stated) [ATROPINE] | – | – | – | – | – | – | – | pKB (Cavia porcellus [8]): 7.45; pKB (Cavia porcellus [9]): 7.18; pKB (Cavia porcellus [10]): 9.15 |
| COc1ccccc1CN1CCC(C2CCN(C)CC2)CC1 | 70 | 0.603 | 35 | 17 | 25 | 12 | 25 | – |
| COc1ccccc1CN1CCC(C2CCNCC2)CC1 | 75 | 0.525 | 49 | 22 | 28 | 12 | 29 | – |
| COc1ccccc1CN1CCC(C2CCN(C(=O)CCCCCCC(=O)N3CCC(C4CCN(Cc5ccccc5OC)CC4)CC3)CC2)CC1 [PIPERTRAMINE AMIDE] | 85 | 0.398 | – | – | – | – | – | Ki [3]: 183 nM; Ki [4]: 108 nM; Ki [16]: 9.2 nM; Ki [5]: 97.2 nM; Ki [6]: 16.6 nM |
| COc1ccccc1CN1CCC(C2CCN(C(C)=O)CC2)CC1 | 79 | 1.29 | – | – | – | – | – | – |
| CCCCCCCCCCCCNC(CCCCN)C(N)=O (configuration not stated) | 82 | 0.339 | 13 | 17 | 0 | 17 | 24 | – |
